The entries come from a sample that favours hits as a whole.
CDK5 inh: blocks human CDK5/p35 kinase activity. 330,000 tested, 0.01% active. Recombinant CDK5/p35, ADP-Glo luminescence, 60 min. Q00535+Q15078. inhibition, % at 10 µM;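 active = highest replicate inhibition of at least 50% and at least 75% of replicates reaching 50%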;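 also: plate controls were DMSO neutral control for no effect and GW8510 at 10 µM for full effect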
Dyrk1A ADPGlo: inhibitors of rat Dyrk1A kinase; Q63470; ADP-Glo luminescence, NFATc1 peptide; inhibition, % at 12.5 µM; 310,000 tested, 0.43% active; AID 504441; in the data active = inhibition above about 50%;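 also: plate controls were vehicle with enzyme for no effect and no enzyme for full effect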
GSK3beta inhib: human GSK3beta kinase inhibition | P49841 | GST-GSK3beta kinase, ADP-Glo luminescence, 60 min; active compounds read low | activity score (negative = inhibition), % at 10 µM | 300,000 tested, 0.038% active | AID 2097;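 active = more than half of replicate wells score below -50%, meaning over 50% inhibition versus plate controls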;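 also: 0% = median DMSO wells and -100% = median GW8510 positive control wells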
Target sequence (P49841 whole entry, looked up): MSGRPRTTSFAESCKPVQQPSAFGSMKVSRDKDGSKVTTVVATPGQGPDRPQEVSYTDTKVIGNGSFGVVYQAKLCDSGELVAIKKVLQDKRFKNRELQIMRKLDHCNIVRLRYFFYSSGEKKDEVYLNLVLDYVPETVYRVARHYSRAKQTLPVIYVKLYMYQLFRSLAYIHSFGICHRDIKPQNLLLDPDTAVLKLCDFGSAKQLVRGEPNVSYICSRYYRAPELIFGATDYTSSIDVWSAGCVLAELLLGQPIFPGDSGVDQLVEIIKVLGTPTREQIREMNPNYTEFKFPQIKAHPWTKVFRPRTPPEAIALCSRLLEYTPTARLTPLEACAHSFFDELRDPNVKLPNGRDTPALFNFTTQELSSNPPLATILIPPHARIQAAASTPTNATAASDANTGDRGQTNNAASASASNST
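Test system: GST-fused GSK3beta enzyme, cell-free | Quantity: 1.6 ng GST-GSK3beta enzyme per well | Reagent: 25 µM ATP with peptide substrate | Schedule: 60 min enzyme reaction, room temperature | Signal: Luminescent ADP-Glo measurement of ADP formed | Read-out basis: Score relative to plate controls | Control set: DMSO and 20 µM GW8510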
GSK3 alpha inh: blocks human GSK-3 alpha kinase; P49840; ADP-Glo luminescence, 60 min; inhibition, % at 10 µM; 320,000 tested, 0.1% active;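 active = more than half of replicates show inhibition above 20%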;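 also: GST-tagged GSK-3 alpha with peptide substrate and 25 µM ATP; 0% = DMSO neutral wells and 100% = GW8510 positive control wells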
STK33 kinase inh: blocks human STK33 kinase activity. Q9BYT3. purified STK33, MBP phosphorylation, ADP-Glo luminescence. inhibition, % at 10 µM. 320,000 tested, 0.073% active;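 active = inhibition at or above 25%, using the most active replicate where run in duplicate; inactive = inhibition below 25%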
The depositor's hits bear a star; . = no result given.

SMILES	CDK5 inh	Dyrk1A ADPGlo	GSK3beta inhib	GSK3 alpha inh	STK33 kinase inh
CCOC(=O)c1nnn(-c2nonc2N)c1-c1ccccc1Cl	-0.3	5.6	-24.0	54.9*	2.4
CC(C)CNc1nc(N)c([N+](=O)[O-])c(NCC2CCCO2)n1 (centres undefined)	-3.1	-1.5	-36.5	58.9*	1.2
CCOC(=O)C(NC(=O)CC)(Nc1ccccc1)C(F)(F)F (centres undefined)	0.7	-5.5	0.8	-2.1	-1.4
COc1cccc2cc(C(=O)CS(=O)(=O)c3ccc(C)cc3)c(=O)oc12	-2.0	3.7	-54.1*	-2.7	-1.1
CCOC(=O)c1[nH]c2ccc(OC)cc2c1NC(=O)OC	0.0	-2.2	0.5	.	0.2
Cc1c(C(=O)OCC(=O)N2C(C)CCCC2C)oc2ccccc12 (centres undefined)	0.2	-6.8	-0.4	2.6	0.7
O=C(Nc1cccc2ccccc12)NC1CCS(=O)(=O)C1 (centres undefined)	-0.8	0.9	1.7	-1.5	-0.5
COc1ccc(C2=NN(C(=O)CN3CCCCC3)C(c3ccc(OC)cc3)C2)cc1 (centres undefined)	0.1	.	4.1	-0.4	-0.3
Cc1ccc2c(c1)N=C(c1ccc(Cl)cc1)CO2	2.3	4.2	1.2	-0.4	0.0
CCCCCCCCCCC[N+](C)(C)CC/C=C1/c2ccccc2Sc2ccc(Cl)cc21	2.0	1.1	-5.0	6.3	30.9*
CCOCc1c(C(=O)NC2=Nc3ccccc3NC(CC)=C2C(=O)OCC)oc2ccccc12	-1.0	0.7	1.2	-2.5	0.4
Cc1nc(N)sc1-c1csc(Nc2cccc(C(=O)O)c2)n1	-6.2	25.1	-2.1	11.9	4.0
COc1ccc(S(=O)(=O)/N=C2\C=C(Nc3ccc(O)cc3)C(=O)c3ccccc32)cc1	5.1	32.0	-4.6	5.8	5.7
Clc1ccc(/C=N/Nc2ncnc3nc[nH]c23)cc1	11.1	13.9	-35.8	60.6*	5.6
N#Cc1ccccc1CSc1nnc(-c2ccncc2)o1	1.5	25.9	-52.2*	20.7	2.3
COc1ccc(OC)c(/C=C/C(=O)N(C)CC(=O)Nc2cc(C)ccc2C)c1	.	-3.8	0.9	0.2	0.3
CCOc1ccc(N2C(=O)C3Sc4[nH]c(=O)sc4C(c4ccc(OC)c(OC)c4)C3C2=O)cc1 (centres undefined)	-1.7	-3.7	0.3	-2.2	-3.1
O=c1[nH]cccc1-c1nc2ccccc2[nH]1	-2.5	10.1	-2.2	71.8*	9.9
Cc1c(C(=O)OCC(=O)N2c3ccccc3CC2C)oc2ccccc12 (centres undefined)	0.9	-0.3	-3.5	7.6	33.2*
CC(C)CNc1nc(N)c([N+](=O)[O-])c(NC2CCCCC2)n1	0.8	-2.4	1.5	1.0	-0.1
O=C(N/N=C/c1cn(-c2ccccc2)nc1-c1cccnc1)c1cccnc1	-3.4	-1.1	-2.5	-0.5	-1.4
COc1cc(/C=N/Nc2ccc(C(F)(F)F)cn2)cc(OC)c1O	2.0	8.1	-24.8	.	.
COc1cc(C2c3sc(=O)[nH]c3SC3C(=O)N(c4ccc(C)cc4)C(=O)C32)ccc1O (centres undefined)	0.6	32.7	1.1	4.8	31.3*
O=C(O)c1ccc(S(=O)(=O)/N=C2\C=C(Nc3ccccc3F)C(=O)c3ccccc32)cc1	4.0	56.7*	-12.1	20.3	18.5
COc1ccccc1/C=C/C(=O)Nc1cccc(C(C)=O)c1	-4.1	4.6	3.0	.	3.9
SMILES	CDK5 inh	Dyrk1A ADPGlo	GSK3beta inhib	GSK3 alpha inh	STK33 kinase inh
COCCCNc1nc(N)c([N+](=O)[O-])c(Nc2ccccc2OC)n1	0.9	15.7	-47.7	74.0*	-0.1
CCOc1ccc(-c2nnn(CC(=O)NCc3ccc(F)cc3)n2)cc1OCC	1.5	-2.6	1.9	-2.9	2.4
CC(=O)Nc1cc(OC(C)=O)c2nonc2c1OC(C)=O	-2.3	.	.	68.3*	2.4
Cc1[nH]c2ccccc2c1SCC(=O)N1CCCc2ccccc21	-0.2	1.1	-12.5	-0.2	0.5
N#C/C(=C\c1ccc(O)c(O)c1)C(=O)N1CCCC1	-1.1	7.2	-2.4	1.6	-0.5
Brc1cccc(CSc2nnc(-c3ccncc3)o2)c1	-0.5	25.7	-70.3*	58.8*	1.9
CN(c1ncnc(N)c1[N+](=O)[O-])C1CCS(=O)(=O)C1 (centres undefined)	1.5	15.6	-37.1	55.4*	-0.9
CCOC(=O)c1ccc(NC(=O)CC2COc3ccccc3O2)cc1 (centres undefined)	0.5	4.9	-1.2	-2.5	-0.8
O=C(Nc1c(C(=O)O)oc2ccc(Br)cc12)c1ccccc1	-1.1	2.0	0.2	75.1*	-0.2
COc1cccc(-c2onc3ccc(C(=O)/C=C/N(C)C)cc23)c1	1.4	9.9	0.7	16.3	54.2*
Cc1ccc(-n2ncc3c2CC(C)(C)CC3NC(=O)c2cc[n+]([O-])cc2)cc1 (centres undefined)	-0.1	3.1	0.3	0.5	-1.0
O=C(O)CCn1cc(/C=N/O)c(-c2cccc([N+](=O)[O-])c2)n1	-0.3	13.5	-65.8*	77.7*	8.2
NC(=O)N/N=C/c1c(O)ccc2oc3c(c12)CCCC3	90.2*	15.4	-6.2	85.4*	74.6*
Cc1ccc(OCCNC(=O)c2cc(C(=O)NCCOc3ccc(C)cc3)cc([N+](=O)[O-])c2)cc1	1.8	-0.5	1.4	-0.6	0.1
COc1cc(/C=N/n2c(-c3cc(C)[nH]n3)n[nH]c2=S)ccc1O	3.4	10.6	-2.4	10.4	30.8*
N#Cc1c2n(c3c(=S)nc[nH]c13)CCCCC2	5.9	29.5	-92.2*	102.1*	3.2
CCOC(=O)CSC1=NC(=O)/C(=C/c2ccc(Br)cc2)S1	-0.9	.	6.2	-3.2	-0.1
O=C(Nc1ccncc1)Nc1ccccn1	12.3	10.9	-62.2*	71.7*	8.3
Cc1nc2ccccc2n2c(-c3ccccc3)c3c(=O)n(C)c(=O)n(C)c3c12	0.4	-1.5	0.3	59.4*	-1.6
Cc1ccccc1C(=O)NCCNc1ccc([N+](=O)[O-])cc1	-5.5	3.4	2.2	-0.9	-2.1
O/N=C/c1cn(-c2ccccc2)nc1-c1cccnc1	1.4	0.0	-28.9	70.5*	-0.4
O=c1[nH][nH]c2c(N=Cc3ccccc3O)ccc(F)c12	-2.1	58.0*	.	.	.
O=C1C(C=NCc2cccnc2)=C(O)c2ccccc21	2.3	4.8	-1.6	.	.
O=C(CSc1nc2[nH]ncc2c(=O)n1-c1ccccc1)NCCc1ccccc1	-4.0	47.5	-38.0	54.4*	0.4
CCCNCC1COc2ccccc2O1 (centres undefined)	.	.	-52.4*	5.8	-0.5
CN(C)c1cc2c(c(N(C)C)c1)C(=O)c1ccccc1C2=O	-2.7	6.4	0.5	1.4	40.2*
COc1ccc(C(=O)Nc2ccnc(-c3cccnc3)n2)cc1	2.9	31.1	-13.0	0.8	0.4
